# Experimental data published in ChEMBL document CHEMBL2010740, “Synthesis and evaluation of 2-amido-3-carboxamide thiophene CB₂ receptor agonists for pain management” (Bioorg Med Chem Lett, 2012).
# Columns and labels:
# Format in all cases: cell-based
# [1] = target: Cannabinoid receptor 1 (Homo sapiens, UniProt P21554); assay: Displacement of [3H]CP-55940 from human recombinant CB1 receptor expressed in CHO cells after 90 mins
# Procedure, shortened: (§1)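 Competitive binding: [³H]CP-55,940 displaced from membranes of HEK 293 cells stably transfected with human or rat CB₂, or CHO cells stably transfected with human or rat CB₁. Reported as pKi. Determinations >2 (duplicate of duplicate).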
# [2] = target: T1, Cannabinoid receptor 2 (Rattus norvegicus, UniProt Q9QZN9); assay: Displacement of [3H]CP-55940 from rat recombinant CB2 receptor expressed in HEK293 cells after 90 mins; procedure, shortened: as §1
# T1 sequence (Q9QZN9 whole entry): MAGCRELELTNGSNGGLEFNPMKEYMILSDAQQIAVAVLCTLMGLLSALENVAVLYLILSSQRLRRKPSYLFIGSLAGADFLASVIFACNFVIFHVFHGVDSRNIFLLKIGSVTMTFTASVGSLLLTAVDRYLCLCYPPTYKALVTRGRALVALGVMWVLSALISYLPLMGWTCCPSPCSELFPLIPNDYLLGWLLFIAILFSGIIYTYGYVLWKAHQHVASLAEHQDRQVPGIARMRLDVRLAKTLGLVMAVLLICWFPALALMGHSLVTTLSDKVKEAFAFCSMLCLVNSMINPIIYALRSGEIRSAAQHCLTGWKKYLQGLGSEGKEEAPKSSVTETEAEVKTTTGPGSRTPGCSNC
# [3] = target: Cannabinoid receptor 2 (Homo sapiens, UniProt P34972); assay: Displacement of [3H]CP-55940 from human recombinant CB2 receptor expressed in HEK293 cells after 90 mins; procedure, shortened: as §1
# Cannabinoid receptor 2 (Homo sapiens, UniProt P34972), sequence (P34972 whole entry): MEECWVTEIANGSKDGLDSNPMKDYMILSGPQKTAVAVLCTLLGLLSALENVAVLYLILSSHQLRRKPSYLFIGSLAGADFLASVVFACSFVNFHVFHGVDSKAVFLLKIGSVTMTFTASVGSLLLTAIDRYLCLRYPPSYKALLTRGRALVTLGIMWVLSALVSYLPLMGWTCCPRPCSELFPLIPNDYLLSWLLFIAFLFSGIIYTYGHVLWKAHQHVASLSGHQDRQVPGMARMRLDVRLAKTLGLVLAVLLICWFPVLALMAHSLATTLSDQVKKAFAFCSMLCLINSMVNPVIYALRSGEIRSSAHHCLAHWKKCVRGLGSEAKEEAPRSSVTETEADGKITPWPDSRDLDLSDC
# Cannabinoid receptor 1, sequence (P21554 whole entry): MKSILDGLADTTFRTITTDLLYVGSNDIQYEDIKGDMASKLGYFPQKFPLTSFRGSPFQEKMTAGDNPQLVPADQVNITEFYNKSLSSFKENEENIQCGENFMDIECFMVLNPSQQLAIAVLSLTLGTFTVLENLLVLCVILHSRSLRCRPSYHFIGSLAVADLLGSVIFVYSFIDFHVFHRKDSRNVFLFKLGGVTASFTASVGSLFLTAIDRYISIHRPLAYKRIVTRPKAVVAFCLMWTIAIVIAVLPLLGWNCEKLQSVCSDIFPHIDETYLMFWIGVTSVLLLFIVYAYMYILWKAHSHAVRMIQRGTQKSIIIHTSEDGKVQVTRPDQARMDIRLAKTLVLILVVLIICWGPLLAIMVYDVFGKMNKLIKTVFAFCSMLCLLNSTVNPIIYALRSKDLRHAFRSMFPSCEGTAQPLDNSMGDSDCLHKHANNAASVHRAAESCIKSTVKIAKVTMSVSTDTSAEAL
smiles,measurement,setting,value
CCCNC(=O)c1c(NC(=O)C23CC4CC(CC(C4)O2)C3)sc2c1CCOC2,Ki,[1],> 10000 nM
same,Ki,[2],490 nM
same,Ki,[3],257 nM
